Measured values taken from ChEMBL document CHEMBL2010799, “Hypoglycemic diterpenoids from Tinospora crispa” (2012).
Active and inactive are the calls of the source. The rule behind the calls is not given here.

Legend:
[1] = system: Mus musculus; assay: Antidiabetic activity in normal ICR mouse assessed as reduction in plasma glucose level at 5 mg/kg, ip after 60 mins; type: functional, organism-based; set-up: dose 5 mg/kg
Method in brief: (§1)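 ICR mice (normal, STZ-induced T1DM, or diet-induced T2DM) received a single ip injection in 2% DMSO/normal saline vehicle. Orbital plexus blood was drawn under pentobarbital anesthesia before and 60 min after injection. Plasma glucose was read with a glucose kit and analyzer and expressed as percent decrease, (Gi − Gt)/Gi × 100%. Seven animals per group, mean ± SEM.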

[2] = system: MIN6; assay: Induction of insulin secretion in mouse MIN6 cells; type: functional, cell-based
[3] = Blockade of ATP-sensitive K+ channels
[4] = system: Mus musculus; assay: Antidiabetic activity in STZ-induced ICR mouse T1DM model assessed as reduction in plasma glucose level at 5 mg/kg, ip after 60 mins; type: functional, organism-based; set-up: dose 5 mg/kg; method in brief: as §1
[5] = system: Mus musculus; assay: Antidiabetic activity in normal ICR mouse assessed as reduction in plasma glucose level at 5 mg/kg, ip after 60 mins relative to metformin at 200 mg/kg, ip; type: functional
[6] = system: Mus musculus; assay: Antidiabetic activity in STZ-induced ICR mouse T1DM model assessed as reduction in plasma glucose level at 5 mg/kg, ip after 60 mins relative to metformin at 200 mg/kg, ip; type: functional
[7] = system: Mus musculus; assay: Antidiabetic activity in normal ICR mouse assessed as increase in plasma insulin level at 1 mg/kg, ip after 60 mins by ELISA (reference value: 60.3 +/- 3.7 pmol/L); type: functional; details: route intraperitoneal
[8] = system: Mus musculus; assay: Antidiabetic activity in ip dosed STZ-induced ICR mouse T1DM model assessed as reduction in plasma glucose level after 60 mins; type: functional, organism-based; method in brief: as §1
[9] = system: Mus musculus; assay: Antidiabetic activity in STZ-induced ICR mouse T1DM model assessed as increase in plasma insulin level at 0.1 mg/kg, ip after 60 mins by ELISA (reference value: 15.2 +/- 0.8 pmol/L); type: functional; details: route intraperitoneal
[10] = system: Mus musculus; assay: Antidiabetic activity in diet-induced ICR mouse T2DM model assessed as increase in plasma insulin level at 0.1 mg/kg, ip after 60 mins by ELISA (reference value: 111.8 +/- 5.2 pmol/L); type: functional; details: route intraperitoneal
[11] = system: Mus musculus; assay: Antidiabetic activity in diet-induced ICR mouse T2DM model assessed as increase in plasma insulin level at 3 mg/kg, ip after 60 mins by ELISA (reference value: 112.1 +/- 3.2 pmol/L); type: functional; details: route intraperitoneal
[12] = system: Mus musculus; assay: Antidiabetic activity in STZ-induced ICR mouse T1DM model assessed as decrease in phosphoenolpyruvate carboxykinase level in liver at 5 mg/kg administered bid for 7 days by Western blotting analysis; type: functional, organism-based; set-up: dose 5 mg/kg
Method in brief: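 Male ICR mice with STZ-induced T1DM (fasting glucose >350 mg/dL, used 4 weeks after STZ) were dosed ip at 5.0 mg/kg twice daily for 7 days. Liver homogenates (60 µg) were run on 8% SDS-PAGE and Western blotted with PEPCK antibody (1:1000), with ECL detection. PEPCK (70 kDa) and β-actin (43 kDa) were quantified by densitometry; n = 3.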

[13] = system: Mus musculus; assay: Antidiabetic activity in STZ-induced ICR mouse T1DM model assessed as increase in plasma insulin level at 5 mg/kg, ip after 60 mins by ELISA (reference value: 14.7 +/- 0.4 pmol/L); type: functional; details: route intraperitoneal
[14] = system: Mus musculus; assay: Antidiabetic activity in normal ICR mouse assessed as increase in plasma insulin level at 3 mg/kg, ip after 60 mins by ELISA (reference value: 52 +/- 3.7 pmol/L); type: functional; details: route intraperitoneal
[15] = system: Mus musculus; assay: Antidiabetic activity in diet-induced ICR mouse T2DM model assessed as increase in plasma insulin level at 1 mg/kg, ip after 60 mins by ELISA (reference value: 111.6 +/- 2.7 pmol/L); type: functional; details: route intraperitoneal
[16] = system: Mus musculus; assay: Antidiabetic activity in STZ-induced ICR mouse T1DM model assessed as increase in plasma insulin level at 3 mg/kg, ip after 60 mins by ELISA (reference value: 13.8 +/- 1.6 pmol/L); type: functional; details: route intraperitoneal
[17] = system: Mus musculus; assay: Antidiabetic activity in diet-induced ICR mouse T2DM model assessed as reduction in plasma glucose level after 30 mins post glucose challenge by ip glucose tolerance test (reference value: 406 +/- 9 mg/dL); type: functional
[18] = system: Mus musculus; assay: Antidiabetic activity in diet-induced ICR mouse T2DM model assessed as increase in plasma insulin level at 5 mg/kg, ip after 60 mins by ELISA (reference value: 112.1 +/- 6.3 pmol/L); type: functional; details: route intraperitoneal
[19] = system: Mus musculus; assay: Antidiabetic activity in normal ICR mouse assessed as reduction in plasma glucose level after 30 mins post glucose challenge by ip glucose tolerance test (reference value: 346 +/- 15 mg/dL); type: functional
[20] = system: Mus musculus; assay: Antidiabetic activity in normal ICR mouse assessed as increase in plasma insulin level at 5 mg/kg, ip after 60 mins by ELISA (reference value: 57.6 +/- 2.4 pmol/L); type: functional; details: route intraperitoneal
[21] = system: Mus musculus; assay: Antidiabetic activity in normal ICR mouse assessed as increase in plasma insulin level at 0.1 mg/kg, ip after 60 mins by ELISA (reference value: 54 +/- 3.4 pmol/L); type: functional; details: route intraperitoneal
[22] = system: Mus musculus; assay: Antidiabetic activity in diet-induced ICR mouse T2DM model assessed as increase in plasma insulin level at 0.5 mg/kg, ip after 60 mins by ELISA (reference value: 120.8 +/- 4.3 pmol/L); type: functional; details: route intraperitoneal
[23] = system: Mus musculus; assay: Antidiabetic activity in normal ICR mouse assessed as reduction in plasma glucose level after 60 to 150 mins post glucose challenge by ip glucose tolerance test; type: functional, organism-based
[24] = system: Mus musculus; assay: Antidiabetic activity in ip dosed diet-induced ICR mouse T2DM model assessed as reduction in plasma glucose level after 60 mins; type: functional, organism-based; method in brief: as §1
[25] = system: Mus musculus; assay: Antidiabetic activity in ip dosed normal ICR mouse assessed as reduction in plasma glucose level after 60 mins; type: functional, organism-based; method in brief: as §1
[26] = system: Mus musculus; assay: Antidiabetic activity in normal ICR mouse assessed as increase in plasma insulin level at 0.5 mg/kg, ip after 60 mins by ELISA (reference value: 53.1 +/- 3.3 pmol/L); type: functional; details: route intraperitoneal
[27] = system: Mus musculus; assay: Antidiabetic activity in diet-induced ICR mouse T2DM model assessed as reduction in plasma glucose level after 60 to 150 mins post glucose challenge by ip glucose tolerance test; type: functional, organism-based
[28] = system: Mus musculus; assay: Antidiabetic activity in STZ-induced ICR mouse T1DM model assessed as increase in plasma insulin level at 0.5 mg/kg, ip after 60 mins by ELISA (reference value: 16.2 +/- 0.7 pmol/L); type: functional; details: route intraperitoneal
[29] = system: Mus musculus; assay: Antidiabetic activity in STZ-induced ICR mouse T1DM model assessed as increase in plasma insulin level at 1 mg/kg, ip after 60 mins by ELISA (reference value: 15.7 +/- 1.0 pmol/L); type: functional; details: route intraperitoneal
[30] = system: Mus musculus; assay: Antidiabetic activity in normal ICR mouse assessed as reduction in plasma glucose level at 5 mg/kg, ip after 60 mins (reference value: 102 +/- 3.7 mg/dL); type: functional; details: route intraperitoneal; method in brief: as §1
[31] = system: Mus musculus; assay: Antidiabetic activity in normal ICR mouse assessed as increase in plasma insulin level at 5 mg/kg, ip after 60 mins by ELISA (reference value: 52.5 +/- 4.6 pmol/L); type: functional; details: route intraperitoneal
[32] = system: Mus musculus; assay: Antidiabetic activity in diet-induced ICR mouse T2DM model assessed as reduction in plasma glucose level at 5 mg/kg, ip after 60 mins (reference value: 170 +/- 2.8 mg/dL); type: functional; details: route intraperitoneal; method in brief: as §1
[33] = system: Mus musculus; assay: Antidiabetic activity in diet-induced ICR mouse T2DM model assessed as increase in plasma insulin level at 5 mg/kg, ip after 60 mins by ELISA (reference value: 123.5 +/- 10.2 pmol/L); type: functional; details: route intraperitoneal
[34] = system: Mus musculus; assay: Antidiabetic activity in STZ-induced ICR mouse T1DM model assessed as increase in plasma insulin level at 200 mg/kg, ip after 60 mins by ELISA (reference value: 13.5 +/- 1.1 pmol/L); type: functional; details: route intraperitoneal
[35] = system: Mus musculus; assay: Antidiabetic activity in normal ICR mouse assessed as reduction in plasma glucose level at 200 mg/kg, ip after 60 mins; type: functional, organism-based; set-up: dose 200 mg/kg; method in brief: as §1
[36] = system: Mus musculus; assay: Antidiabetic activity in STZ-induced ICR mouse T1DM model assessed as reduction in plasma glucose level at 200 mg/kg, ip after 60 mins; type: functional, organism-based; set-up: dose 200 mg/kg; method in brief: as §1

With `COC(=O)C1=C[C@H](O)C[C@H]2[C@]3(C)C[C@@H](c4ccoc4)OC(=O)[C@H]3C[C@H](O[C@@H]3O[C@H](CO)[C@@H](O)[C@H](O)[C@H]3O)[C@@]12C` the Activity [1] was “inactive”, the Activity [2] was “inactive” and the Activity [3] was “inactive”. For the same compound, the Activity [4] was “inactive”.

In the case of `C[C@@]12C[C@@H](c3ccoc3)OC(=O)[C@@H]1C[C@@H]1OC(=O)[C@@]3(O)[C@@H](O[C@@H]4O[C@H](CO)[C@@H](O)[C@H](O)[C@H]4O)CC[C@@H]2[C@@]13C` [BORAPETOSIDE A], the Activity [1] is reported as “Active”, the Activity [2] is reported as “inactive” and the Activity [3] is reported as “inactive”. The “fold change (FC)” value [5] was 2, the “fold change (FC)” value [6] was 2 and the Activity [4] was “Active”.

With `COC(=O)C1=CCC[C@H]2[C@]3(C)C[C@@H](c4ccoc4)OC(=O)[C@@H]3C[C@@H](O[C@@H]3O[C@H](CO)[C@@H](O)[C@H](O)[C@H]3O)[C@@]12C` [BORAPETOSIDE C] the Activity [7] was 63 pmol/L, the Activity [8] was “Dose-dependent effect” and the Activity [9] was 16.3 pmol/L. For the same compound, the Activity [10] was 111.3 pmol/L, the Activity [11] was 253.9 pmol/L and the Activity [12] was “Active”. For the same compound, the Activity [13] was 14.3 pmol/L, the Activity [14] was 142.6 pmol/L and the Activity [15] was 173 pmol/L. For the same compound, the Activity [16] was 14.8 pmol/L, the Activity [17] was 343 mg/dL and the Activity [18] was 257.6 pmol/L. It also gave an Activity [19] of 293 mg/dL, an Activity [20] of 149.6 pmol/L and an Activity [21] of 71.5 pmol/L. The Activity [1] was “Active”, the Activity [2] was “inactive” and the Activity [22] was 170.8 pmol/L. The Activity [23] was “Active”, the Activity [24] was “Dose-dependent effect” and the Activity [3] was “inactive”. For the same compound, the Activity [25] was “Dose-dependent effect”, the Activity [4] was “Active” and the Activity [26] was 70.7 pmol/L. The Activity [27] was “Active”, the Activity [28] was 15.7 pmol/L and the Activity [29] was 15.9 pmol/L.

`COc1ccc(Cl)cc1C(=O)NCCc1ccc(S(=O)(=O)NC(=O)NC2CCCCC2)cc1` [GLYBURIDE] showed an Activity [30] of 84 mg/dL, an Activity [31] of 145.8 pmol/L and an Activity [32] of 108 mg/dL. It also gave an Activity [33] of 208.8 pmol/L.

For `CN(C)C(=N)NC(=N)N` [METFORMIN], the Activity [34] was 15.1 pmol/L, the Activity [35] was “Active” and the Activity [36] was “Active”.
